# In ChEMBL document CHEMBL4033643, “Synthesis and in vitro antitumour activity of crassalactone D, its stereoisomers and novel cinnamic ester derivatives” (Eur J Med Chem, 2017):
# Calls of active or inactive are those of the source. No cut-off for these calls is given here.
# How the values were obtained:
# K562 [1] = assay: Induction of apoptosis in human K562 cells assessed as increase in Bax expression level by Western blot analysis; format: functional, cell-based
# Outline: (§1)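 Western blot of treated K562 cells for Bcl-2, Bax, activated caspase 3 and cleaved PARP (85 kDa fragment). Blots developed by ECL, with band expression quantified by densitometry against an untreated control sample.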
# Raji = assay: Cytotoxicity against human Raji cells assessed as reduction in cell viability after 72 hrs by MTT assay; format: functional, cell-based
# K562 [2] = assay: Induction of apoptosis in human K562 cells assessed as specific apoptosis by Annexin V-FITC/propidium iodide staining based flow cytometry; format: functional; parameters: concentration or dose not given beside the values
# Jurkat = assay: Cytotoxicity against human Jurkat cells assessed as reduction in cell viability after 72 hrs by MTT assay; format: functional, cell-based
# HeLa = assay: Cytotoxicity against human HeLa cells assessed as reduction in cell viability after 72 hrs by MTT assay; format: functional, cell-based
# MDA-MB-231 = assay: Cytotoxicity against human MDA-MB-231 cells assessed as reduction in cell viability after 72 hrs by MTT assay; format: functional, cell-based; settings: MDA-MB-231, 72 h
# HL-60 = assay: Cytotoxicity against human HL60 cells assessed as reduction in cell viability after 72 hrs by MTT assay; format: functional, cell-based; settings: HL-60, 72 h
# K562 [3] = assay: Induction of apoptosis in human K562 cells assessed as total early apoptotic cells by Annexin V-FITC/propidium iodide staining based flow cytometry (reference value: 3.07%); format: functional
# K562 [4] = assay: Cell cycle arrest in human K562 cells assessed as total cell levels at M4 phase at IC50 after 72 hrs by propidium iodide staining based flow cytometry (reference value: 0.50%); format: functional
# K562 [5] = assay: Cell cycle arrest in human K562 cells assessed as total cell levels at S phase at IC50 after 72 hrs by propidium iodide staining based flow cytometry (reference value: 36.49%); format: functional
# K562 [6] = assay: Induction of apoptosis in human K562 cells assessed as decrease in Bcl-2 expression level by Western blot analysis; format: functional, cell-based; outline: as §1
# K562 [7] = assay: Induction of apoptosis in human K562 cells assessed as gated viable cells by Annexin V-FITC/propidium iodide staining based flow cytometry (reference value: 95.78%); format: functional
# K562 [8] = assay: Cell cycle arrest in human K562 cells assessed as accumulation at G0/G1 phase at IC50 after 72 hrs by propidium iodide staining based flow cytometry (reference value: 38.48%); format: functional
# K562 [9] = assay: Cell cycle arrest in human K562 cells assessed as accumulation at sub G1 phase at IC50 after 72 hrs by propidium iodide staining based flow cytometry (reference value: 1.48%); format: functional
# K562 [10] = assay: Induction of apoptosis in human K562 cells assessed as gated late apoptotic cells by Annexin V-FITC/propidium iodide staining based flow cytometry (reference value: 0.88%); format: functional
# K562 [11] = assay: Cytotoxicity against human K562 cells assessed as reduction in cell viability after 72 hrs by MTT assay; format: functional, cell-based; settings: K562, 72 h
# K562 [12] = assay: Induction of apoptosis in human K562 cells assessed as specific necrosis by Annexin V-FITC/propidium iodide staining based flow cytometry; format: functional; parameters: concentration or dose not given beside the values
# A549 = assay: Cytotoxicity against human A549 cells assessed as reduction in cell viability after 72 hrs by MTT assay; format: functional, cell-based; settings: A549, 72 h
# K562 [13] = assay: Induction of apoptosis in human K562 cells assessed as gated early apoptotic cells by Annexin V-FITC/propidium iodide staining based flow cytometry (reference value: 3.18%); format: functional
# K562 [14] = assay: Cell cycle arrest in human K562 cells assessed as total cell levels at G2/M phase at IC50 after 72 hrs by propidium iodide staining based flow cytometry (reference value: 14.31%); format: functional
# K562 [15] = assay: Cell cycle arrest in human K562 cells assessed as total cell levels at G0/G1 phase at IC50 after 72 hrs by propidium iodide staining based flow cytometry (reference value: 39.97%); format: functional
# MRC5 = assay: Cytotoxicity against human MRC5 cells assessed as reduction in cell viability after 72 hrs by MTT assay; format: cell-based; settings: MRC5, 72 h
# K562 [16] = assay: Induction of apoptosis in human K562 cells assessed as total necrotic cells by Annexin V-FITC/propidium iodide staining based flow cytometry (reference value: 0.23%); format: functional
# K562 [17] = assay: Cell cycle arrest in human K562 cells assessed as accumulation at S phase at IC50 after 72 hrs by propidium iodide staining based flow cytometry (reference value: 41.03%); format: functional
# K562 [18] = assay: Induction of apoptosis in human K562 cells assessed as gated necrotic cells by Annexin V-FITC/propidium iodide staining based flow cytometry (reference value: 0.24%); format: functional
# K562 [19] = assay: Cell cycle arrest in human K562 cells assessed as accumulation at G2/M phase at IC50 after 72 hrs by propidium iodide staining based flow cytometry (reference value: 19.01%); format: functional
# K562 [20] = assay: Induction of apoptosis in human K562 cells assessed as total late apoptotic cells by Annexin V-FITC/propidium iodide staining based flow cytometry (reference value: 0.77%); format: functional
# MCF7 = assay: Cytotoxicity against human MCF7 cells assessed as reduction in cell viability after 72 hrs by MTT assay; format: functional, cell-based; settings: MCF7, 72 h
# K562 [21] = assay: Induction of apoptosis in human K562 cells assessed as total viable cells by Annexin V-FITC/propidium iodide staining based flow cytometry (reference value: 92.45%); format: functional
Structure (SMILES),Activity (K562 [1]),IC50 (Raji),Activity (K562 [2]),IC50 (Jurkat),IC50 (HeLa),IC50 (MDA-MB-231),IC50 (HL-60),Activity (K562 [3]),Activity (K562 [4]),Activity (K562 [5]),Activity (K562 [6]),Activity (K562 [7]),Activity (K562 [8]),Activity (K562 [9]),Activity (K562 [10]),IC50 (K562 [11]),Activity (K562 [12]),IC50 (A549),Activity (K562 [13]),Activity (K562 [14]),also measured
O=C1C=C[C@@]2(C[C@H](OC(=O)/C=C/c3ccc(F)cc3)[C@@H](c3ccccc3)O2)O1,Active,55.4 µM,4.02%,22.2 µM,2.21 µM,> 100 µM,4.48 µM,6.24%,2.31%,30.81%,Active,91.63%,41.18%,2.61%,1.38%,1.05 µM,3.58%,25.5 µM,6.46%,19.95%,Activity (K562 [15]): 36.51%; IC50 (MRC5): > 100 µM; Activity (K562 [16]): 0.52%; Activity (K562 [17]): 33.71%; Activity (K562 [18]): 0.54%; Activity (K562 [19]): 22.5%; Activity (K562 [20]): 1.33%; IC50 (MCF7): 21.5 µM; Activity (K562 [21]): 88.51%
COc1ccc(/C=C/C(=O)O[C@H]2C[C@@]3(C=CC(=O)O3)O[C@@H]2c2ccccc2)cc1,Active,99.8 µM,15.35%,21.1 µM,3.64 µM,> 100 µM,6.37 µM,11.61%,1.35%,36.83%,inactive,80.32%,30.72%,1.57%,4.41%,1.11 µM,3.15%,23.1 µM,14.31%,22.36%,Activity (K562 [15]): 26.37%; IC50 (MRC5): > 100 µM; Activity (K562 [16]): 0.78%; Activity (K562 [17]): 42.64%; Activity (K562 [18]): 0.96%; Activity (K562 [19]): 25.07%; Activity (K562 [20]): 3.58%; IC50 (MCF7): 2.22 µM; Activity (K562 [21]): 65.19%
COc1ccc(/C=C/C(=O)O[C@H]2C[C@]3(C=CC(=O)O3)O[C@H]2c2ccccc2)cc1,Active,8.69 µM,2.28%,14.2 µM,12.8 µM,2.64 µM,8.67 µM,5.27%,3.06%,24.97%,inactive,93.46%,41.6%,3.41%,0.78%,12.8 µM,3.76%,1.58 µM,5.39%,25.02%,Activity (K562 [15]): 37.38%; IC50 (MRC5): > 100 µM; Activity (K562 [16]): 0.36%; Activity (K562 [17]): 27.14%; Activity (K562 [18]): 0.37%; Activity (K562 [19]): 27.85%; Activity (K562 [20]): 0.76%; IC50 (MCF7): 11.2 µM; Activity (K562 [21]): 91.39%
O=C1C=C[C@]2(C[C@H](OC(=O)/C=C/c3ccc(F)cc3)[C@@H](c3ccccc3)O2)O1,Active,34.1 µM,8.05%,15.6 µM,6.12 µM,> 100 µM,24.1 µM,9.21%,1.87%,26.82%,inactive,87.45%,40.27%,2.02%,1.85%,8.45 µM,3.28%,> 100 µM,9.86%,27.34%,Activity (K562 [15]): 37.36%; IC50 (MRC5): > 100 µM; Activity (K562 [16]): 0.78%; Activity (K562 [17]): 28.31%; Activity (K562 [18]): 0.83%; Activity (K562 [19]): 29.4%; Activity (K562 [20]): 1.73%; IC50 (MCF7): 9.65 µM; Activity (K562 [21]): 81.7%
O=C1C=C[C@@]2(C[C@H](OC(=O)/C=C/c3ccccc3)[C@@H](c3ccccc3)O2)O1,Active,2.38 µM,86.01%,87.6 µM,0.58 µM,3.45 µM,5.61 µM,68.98%,54.83%,13.85%,Active,12.84%,23.1%,56.93%,4.67%,20.5 µM,4.12%,28.1 µM,82.46%,5.03%,Activity (K562 [15]): 21.87%; IC50 (MRC5): > 100 µM; Activity (K562 [16]): 0.02%; Activity (K562 [17]): 14.63%; Activity (K562 [18]): 0.03%; Activity (K562 [19]): 5.34%; Activity (K562 [20]): 3.48%; IC50 (MCF7): 0.58 µM; Activity (K562 [21]): 2.12%
O=C1C=C[C@@]2(C[C@H](OC(=O)/C=C/c3ccc([N+](=O)[O-])cc3)[C@@H](c3ccccc3)O2)O1,Active,> 100 µM,10.54%,86.5 µM,9.45 µM,> 100 µM,1.32 µM,10.32%,2.67%,34.91%,inactive,84.01%,33.85%,2.93%,2.23%,7.45 µM,2.18%,56.2 µM,11.87%,22.88%,Activity (K562 [15]): 31.72%; IC50 (MRC5): > 100 µM; Activity (K562 [16]): 1.64%; Activity (K562 [17]): 38.08%; Activity (K562 [18]): 1.89%; Activity (K562 [19]): 25.14%; Activity (K562 [20]): 1.94%; IC50 (MCF7): 12.5 µM; Activity (K562 [21]): 73.05%
O=C1C=C[C@@]2(C[C@H](O)[C@@H](c3ccccc3)O2)O1,Active,5.97 µM,11.74%,0.34 µM,2.12 µM,> 100 µM,1.02 µM,1.3%,0.94%,26.52%,inactive,76.16%,39.26%,1.26%,11.28%,0.54 µM,4.8%,21.3 µM,3.97%,18.07%,Activity (K562 [15]): 29.6%; IC50 (MRC5): > 100 µM; Activity (K562 [16]): 2.81%; Activity (K562 [17]): 35.2%; Activity (K562 [18]): 8.59%; Activity (K562 [19]): 24.28%; Activity (K562 [20]): 3.69%; IC50 (MCF7): 3.57 µM; Activity (K562 [21]): 24.92%
COc1ccc(/C=C/C(=O)O[C@H]2C[C@]3(C=CC(=O)O3)O[C@@H]2c2ccccc2)cc1,Active,89.7 µM,37.78%,58.1 µM,3.34 µM,> 100 µM,8.67 µM,27.83%,2.67%,32.71%,inactive,59.39%,21.08%,3.39%,2.92%,2.12 µM,3.86%,33.6 µM,37.43%,27.1%,Activity (K562 [15]): 16.74%; IC50 (MRC5): > 100 µM; Activity (K562 [16]): 0.2%; Activity (K562 [17]): 41.08%; Activity (K562 [18]): 0.27%; Activity (K562 [19]): 34.45%; Activity (K562 [20]): 2.17%; IC50 (MCF7): 3.14 µM; Activity (K562 [21]): 44.16%
